Consider 28 compounds from ChEMBL document CHEMBL1130435, “Synthesis and antitumor activity of duocarmycin derivatives: A-ring pyrrole compounds bearing cinnamoyl groups” (J Med Chem, 1997).

Assay [1] deals with HeLa. Description: In vitro anticellular activity expressed as inhibitory concentration for the growth of HeLa S3 cells for a period of 72 hour. The class given is functional, cell-based. Particulars: Homo sapiens. In short, it runs like this:
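HeLa S3 cells, 2 × 10^4 per well, precultured 24 h at 37 °C in 5% CO2, then exposed continuously to compound for 72 h. Cells detached with PBS(–) containing 0.05% trypsin and 0.02% EDTA and counted electronically. IC50 is the concentration giving 50% inhibition of cell growth.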

In assay [2] the test system is HeLa. Description: In vitro anticellular activity expressed as inhibitory concentration for the growth of human uterine cervix carcinoma HeLa S3 cells for a period of 1 hour. The class given is functional, cell-based. In short, it runs like this:
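HeLa S3 cells seeded at 2 × 10^4/well and precultured 24 h at 37 °C, 5% CO2. Pulse exposure: compound for 1 h, washed with Ca/Mg-free PBS, then grown 71 h in fresh medium. Cells detached with 0.05% trypsin/0.02% EDTA in PBS and counted electronically. IC50 is the concentration giving 50% growth inhibition.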

Assay [3] deals with Mus musculus. The assay is described as follows: Treated/Control value was measured in mice(implanted subcutaneously with sarcoma 180 cells) at the dose of 4 mg/kg. Format: functional. In short, it runs like this: (§1)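 Adult male ddY mice, five per group, implanted sc at the axillary region with passaged sarcoma 180 cells. Drug given iv starting 1 day after inoculation. Tumor length and width measured; volume = length × width²/2. T/C is mean tumor volume of treated over control. Effective if T/C ≤42% with Mann–Whitney U p < 0.05.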

Assay [4] has as its system Mus musculus. The assay is described as follows: Treated/Control value was measured in mice(implanted subcutaneously with sarcoma 180 cells) at the dose of 8 mg/kg. The class given is functional. In short, it runs like this:
as §1

Assay [5] deals with Mus musculus. The assay is described as follows: Treated/Control value was measured in mice(implanted subcutaneously with sarcoma 180 cells) at the dose of 0.13 mg/kg. The class given is functional. In short, it runs like this: as §1
Assay [6] concerns Mus musculus. Description: Treated/Control value was measured in mice(implanted subcutaneously with sarcoma 180 cells) at the dose of 2 mg/kg. Format: functional. In short, it runs like this:
as §1

By IC50 is commonly meant the concentration at which inhibition is half-maximal. Low values mean greater potency in that assay, high ones weaker potency in that assay. As to `COC(=O)c1c(C)[nH]c2c1[C@@]13C[C@@H]1CN(C(=O)/C=C/c1ccc(OC)cc1)C3=CC2=O`, the IC50 in assay [1] came out at 0.94 nM; in assay [2] it was 7 nM.

`CCCOc1ccc(/C=C/C(=O)N2C[C@H]3C[C@@]34C2=CC(=O)c2[nH]c(C)c(C(=O)OC)c24)cc1`: the IC50 in assay [1] turned out to be 8.3 nM; in assay [2] it was 51 nM.

Consider `COC(=O)c1c(C)[nH]c2c1[C@@]13C[C@@H]1CN(C(=O)/C=C/c1ccc(OC)c(N)c1)C3=CC2=O`, for which the concentration for half-maximal inhibition (IC50) came out at 0.53 nM in assay [1] and 2.1 nM in assay [2].

`COC(=O)c1c(C)[nH]c2c1[C@@]13C[C@@H]1CN(C(=O)/C=C/c1ccc(N(C)C)cc1)C3=CC2=O`: the IC50 in assay [1] came to 1.6 nM; in assay [2], 12 nM.

As to `CCCCCOc1ccc(/C=C/C(=O)N2C[C@H]3C[C@@]34C2=CC(=O)c2[nH]c(C)c(C(=O)OC)c24)cc1`, the results for the IC50 in assay [1] and in assay [2] were 50 nM and more than 100 nM, respectively.

On to `COC(=O)c1c(C)[nH]c2c1[C@@]13C[C@@H]1CN(C(=O)/C=C/c1ccc(C)cc1)C3=CC2=O`, for which the IC50 in assay [1] came out at 2.3 nM; in assay [2] it was 33 nM.

Consider `COC(=O)c1c(C)[nH]c2c1C1C(=CC2OC(=O)N(C)C)N(C(=O)/C=C/c2ccc(OC)c(OCC(=O)O)c2)C[C@H]1CBr` (some centres undefined), for which, in assay [3], the T/C is 0.72. Moreover, the IC50 was more than 1000 nM in assay [1] and 10000 nM in assay [2].

Take `COC(=O)c1c(C)[nH]c2c1[C@@]13C[C@@H]1CN(C(=O)/C=C/c1ccc(OC)c(OCCCN(C)C)c1)C3=CC2=O`: the IC50 in assay [1] amounted to 1.6 nM; in assay [2], 3 nM.

Turning to `CCN(CC)c1cc(/C=C/C(=O)N2C[C@H]3C[C@@]34C2=CC(=O)c2[nH]c(C)c(C(=O)OC)c24)ccc1OC`, the IC50 in assay [1] was found to be 2.3 nM; in assay [2], 9.5 nM.

Regarding `CCc1ccc(/C=C/C(=O)N2C[C@H]3C[C@@]34C2=CC(=O)c2[nH]c(C)c(C(=O)OC)c24)cc1`, the IC50 in assay [1] came to 3.8 nM; in assay [2] it was 51 nM.

Regarding `COC(=O)c1c(C)[nH]c2c1[C@@]13C[C@@H]1CN(C(=O)/C=C/c1ccc(OC)c(OCCCN)c1)C3=CC2=O`, the IC50 in assay [1] is 1.4 nM; in assay [2] it was 5.9 nM.

Turning to `COC(=O)c1c(C)[nH]c2c1[C@@]13C[C@@H]1CN(C(=O)/C=C/c1ccc(OCc4ccc(OC)cc4)cc1)C3=CC2=O`, the IC50 came out at 0.81 nM in assay [1] and 13 nM in assay [2].

Turning to `C=CCOc1ccc(/C=C/C(=O)N2C[C@H]3C[C@@]34C2=CC(=O)c2[nH]c(C)c(C(=O)OC)c24)cc1`, the IC50 in assay [1] is 7.5 nM; in assay [2], 39 nM.

`COC(=O)c1c(C)[nH]c2c1[C@@]13C[C@@H]1CN(C(=O)/C=C/c1ccc(NC(=O)OC(C)(C)C)cc1)C3=CC2=O`: the IC50 in assay [1] was 0.56 nM; in assay [2], 4 nM.

Take `COC(=O)c1c(C)[nH]c2c1[C@@]13C[C@@H]1CN(C(=O)/C=C/c1ccc(OC)c(OCCCN=[N+]=[N-])c1)C3=CC2=O`: the IC50 in assay [1] was 0.74 nM; in assay [2] it was 2 nM.

With `COC(=O)c1c(C)[nH]c2c1[C@@]13C[C@@H]1CN(C(=O)c1cc4cc(OC)c(OC)c(OC)c4[nH]1)C3=CC2=O`, the IC50 in assay [1] turned out to be 0.16 nM; in assay [2] it was 0.5 nM.

As to `COC(=O)c1c(C)[nH]c2c1[C@@]13C[C@@H]1CN(C(=O)/C=C/c1ccc(N)cc1)C3=CC2=O`, the results for the IC50 in assay [1] and in assay [2] were 2.6 nM and 32 nM, respectively.

With `COC(=O)c1c(C)[nH]c2c1[C@@]13C[C@@H]1CN(C(=O)/C=C/c1ccc(O)cc1)C3=CC2=O`, the figures for the half-maximal inhibitory concentration (IC50) in assay [1] and in assay [2] were 3.5 nM and 19 nM, respectively.

As to `COC(=O)c1c(C)[nH]c2c1[C@@]13C[C@@H]1CN(C(=O)/C=C/c1ccc(OC)c(OCC(=O)OC(C)(C)C)c1)C3=CC2=O`, the IC50 in assay [1] was found to be 2.3 nM; in assay [2], 7.4 nM.

Regarding `COC(=O)COc1cc(/C=C/C(=O)N2C[C@H]3C[C@@]34C2=CC(=O)c2[nH]c(C)c(C(=O)OC)c24)ccc1OC`, the IC50 in assay [1] turned out to be 0.86 nM; in assay [2] it was 1.3 nM.

For the compound `COC(=O)c1c(C)[nH]c2c1[C@@]13C[C@@H]1CN(C(=O)/C=C/c1ccc(OC)c(N(C)C)c1)C3=CC2=O`, the 50% inhibitory concentration (IC50) is 0.92 nM in assay [1] and 2.5 nM in assay [2].

For the compound `CCN(CC)c1cc(/C=C/C(=O)N2C[C@@H](CBr)C3C2=CC(OC(=O)N2CCN(C)CC2)c2[nH]c(C)c(C(=O)OC)c23)ccc1OC.Cl` (some centres undefined), the values for the IC50 in assay [1] and in assay [2] were 280 nM and 2100 nM, respectively. The compound further returned a T/C in assay [4] of 0.2.

With `COC(=O)c1c(C)[nH]c2c1C1C(=CC2OC(=O)N2CCN(CC(=O)NC(C)C)CC2)N(C(=O)/C=C/c2ccc(OC)cc2)C[C@H]1CBr.Cl` (some centres undefined), the IC50 in assay [1] turned out to be 61 nM; in assay [2], 1200 nM. Also, the T/C in assay [4] stood at 0.12.

Take `COC(=O)c1c(C)[nH]c2c1C1C(=CC2OC(=O)N2CCN(C)CC2)N(C(=O)/C=C/c2ccc(OC)c(N)c2)C[C@H]1CBr.Cl` (some centres undefined): the IC50 is 30 nM in assay [1] and 290 nM in assay [2]. In addition, the T/C in assay [4] is listed as 0.39.

Regarding `COC(=O)c1c(C)[nH]c2c1C1C(=CC2OC(=O)N2CCN(C)CC2)N(C(=O)/C=C/c2ccc(OC)c(OCCCN)c2)C[C@H]1CBr.Cl` (some centres undefined), the T/C in assay [5] is 0.77. The IC50 in assay [1] was 30 nM; in assay [2], 290 nM.

As to `COC(=O)c1c(C)[nH]c2c1C1C(=CC2OC(=O)N2CCC(N3CCCCC3)CC2)N(C(=O)/C=C/c2ccc(OC)cc2)C[C@H]1CBr.Cl` (some centres undefined), the T/C in assay [3] came to 0.17. For the same compound, the values for the IC50 in assay [1] and in assay [2] were 224 nM and 1000 nM, respectively.

With `COC(=O)c1c(C)[nH]c2c1C1C(=CC2OC(=O)N2CCN(C)CC2)N(C(=O)/C=C/c2ccc(OC)c(N(C)C)c2)C[C@H]1CBr.Cl` (some centres undefined), in assay [6], the T/C is reported as 0.13. In addition, the IC50 was determined as 52 nM in assay [1] and 430 nM in assay [2].

In turn, `COC(=O)c1c(C)[nH]c2c1C1C(=CC2OC(=O)N2CCN(C)CC2)N(C(=O)/C=C/c2ccc(OC)cc2)C[C@H]1CBr.Cl` (some centres undefined) came in with a T/C in assay [3] of 0.2. Also, the IC50 in assay [1] was 37 nM; in assay [2], 1800 nM.
